Measurements as given in ChEMBL document CHEMBL4834420, “Projected Dose Optimization of Amino- and Hydroxypyrrolidine Purine PI3Kδ Immunomodulators” (J Med Chem, 2021).
Values after ≈ are worked out from the molar mass of the structure shown.

What was measured:
[1] = Inhibition of adenosine transporter in human HeLa cells assessed as reduction in [3H]adenosine uptake preincubated for 30 mins followed by [3H]adenosine addition and measured after 60 mins; type: cell-based
[2] = Apparent permeability in pig LLC-PK1 cells; type: ADME, cell-based, Sus scrofa
[3] = Half-life in Wistar Han rat; type: ADME; settings: in vivo
[4] = target: T1, Phosphatidylinositol 4,5-bisphosphate 3-kinase catalytic subunit delta isoform (Homo sapiens, UniProt O00329); experiment: Inhibition of PI3Kdelta in human whole blood assessed as reduction in antihuman IgE antibody-stimulated CD63 expression preincubated for 30 mins followed by antihuman IgE antibody stimulation and measured after 20 mins by FACS analysis; type: tissue-based
T1 sequence (O00329 whole entry): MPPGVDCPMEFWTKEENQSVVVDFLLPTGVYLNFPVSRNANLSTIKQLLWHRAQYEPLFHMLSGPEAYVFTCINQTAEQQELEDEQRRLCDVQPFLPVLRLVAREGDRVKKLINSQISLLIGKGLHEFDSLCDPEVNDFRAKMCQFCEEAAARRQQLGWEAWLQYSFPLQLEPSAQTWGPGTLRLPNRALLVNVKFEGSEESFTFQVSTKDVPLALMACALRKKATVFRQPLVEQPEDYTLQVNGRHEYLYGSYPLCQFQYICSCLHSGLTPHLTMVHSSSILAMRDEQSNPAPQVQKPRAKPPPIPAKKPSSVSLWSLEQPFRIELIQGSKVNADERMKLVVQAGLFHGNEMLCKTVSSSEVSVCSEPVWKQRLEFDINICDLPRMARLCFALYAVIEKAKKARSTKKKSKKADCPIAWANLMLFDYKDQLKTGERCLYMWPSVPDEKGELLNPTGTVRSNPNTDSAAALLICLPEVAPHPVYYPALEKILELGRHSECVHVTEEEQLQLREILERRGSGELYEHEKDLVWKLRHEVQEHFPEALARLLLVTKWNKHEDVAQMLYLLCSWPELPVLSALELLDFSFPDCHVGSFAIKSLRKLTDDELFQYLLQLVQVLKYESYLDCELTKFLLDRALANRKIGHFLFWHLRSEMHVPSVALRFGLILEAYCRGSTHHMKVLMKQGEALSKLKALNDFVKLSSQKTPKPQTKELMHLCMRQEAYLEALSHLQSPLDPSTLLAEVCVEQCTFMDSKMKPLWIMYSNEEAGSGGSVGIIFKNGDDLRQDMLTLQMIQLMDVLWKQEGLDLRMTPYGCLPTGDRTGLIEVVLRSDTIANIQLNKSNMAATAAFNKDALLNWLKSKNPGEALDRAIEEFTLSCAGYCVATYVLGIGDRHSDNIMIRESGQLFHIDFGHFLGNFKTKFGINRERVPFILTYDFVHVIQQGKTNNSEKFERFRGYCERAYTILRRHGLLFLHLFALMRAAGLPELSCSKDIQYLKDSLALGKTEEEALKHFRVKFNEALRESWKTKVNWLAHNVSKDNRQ
In short: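 Blood from healthy human volunteer donors, pre-incubated with compound (DMSO, varying concentrations) for 30 min at 37 °C. Basotest reagent B added for 30 min at 37 °C, then goat anti-human IgE (50 ng/mL in reagent A before addition) for 20 min at 37 °C. Stopped on ice, stained for CD63/IgE/CD203c/CD45 (20 min, 4 °C), RBC-lysed, and read by flow cytometry. IgE+ basophils gated, CD63+ scored; IC50 from sigmoidal fit of % inhibition.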

BCRP = experiment: Efflux ratio of apparent permeability from basolateral to apical side over apical to basolateral side in MDCK2 cells expressing BCRP; type: ADME, cell-based, Canis lupus familiaris, MDCK-II; settings: dog
[5] = target: Voltage-gated inwardly rectifying potassium channel KCNH2 (Homo sapiens, UniProt Q12809); experiment: Inhibition of hERG (unknown origin)
[6] = target: Voltage-dependent L-type calcium channel subunit alpha-1C (Homo sapiens, UniProt Q13936); experiment: Inhibition of Cav1.2 (unknown origin)
Cytochrome P450 1A2 = target: T2, Cytochrome P450 1A2 (Homo sapiens, UniProt P05177); experiment: Inhibition of CYP1A2 (unknown origin); type: ADME
T2 sequence (P05177 whole entry): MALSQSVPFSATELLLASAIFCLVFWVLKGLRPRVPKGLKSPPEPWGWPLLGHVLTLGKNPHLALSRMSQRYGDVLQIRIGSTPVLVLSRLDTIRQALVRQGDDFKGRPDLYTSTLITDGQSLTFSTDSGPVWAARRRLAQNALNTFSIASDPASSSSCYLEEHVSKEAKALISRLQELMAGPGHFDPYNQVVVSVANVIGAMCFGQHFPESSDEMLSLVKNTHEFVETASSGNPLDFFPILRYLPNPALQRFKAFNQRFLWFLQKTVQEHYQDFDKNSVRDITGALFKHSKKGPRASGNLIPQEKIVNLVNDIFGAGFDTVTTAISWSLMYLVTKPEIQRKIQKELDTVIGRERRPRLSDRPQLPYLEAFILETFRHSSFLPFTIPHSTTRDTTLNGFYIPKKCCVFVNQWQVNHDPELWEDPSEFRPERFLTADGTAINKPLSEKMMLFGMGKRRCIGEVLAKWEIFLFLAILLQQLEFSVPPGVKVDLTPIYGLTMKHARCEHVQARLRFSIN

[7] = Intrinsic clearance in dog hepatocytes; type: ADME, cell-based, Canis lupus familiaris, Hepatocyte; settings: read-out: CLH
[8] = Intrinsic clearance in human hepatocytes; type: ADME, cell-based, Hepatocyte
[9] = Protein binding in human plasma; type: ADME, cell-free; settings: read-out: PPB (converted)
[10] = target: T3, Solute carrier organic anion transporter family member 1B1 (Homo sapiens, UniProt Q9Y6L6); experiment: Inhibition of OATP1B1 (unknown origin)
T3 sequence (Q9Y6L6 whole entry): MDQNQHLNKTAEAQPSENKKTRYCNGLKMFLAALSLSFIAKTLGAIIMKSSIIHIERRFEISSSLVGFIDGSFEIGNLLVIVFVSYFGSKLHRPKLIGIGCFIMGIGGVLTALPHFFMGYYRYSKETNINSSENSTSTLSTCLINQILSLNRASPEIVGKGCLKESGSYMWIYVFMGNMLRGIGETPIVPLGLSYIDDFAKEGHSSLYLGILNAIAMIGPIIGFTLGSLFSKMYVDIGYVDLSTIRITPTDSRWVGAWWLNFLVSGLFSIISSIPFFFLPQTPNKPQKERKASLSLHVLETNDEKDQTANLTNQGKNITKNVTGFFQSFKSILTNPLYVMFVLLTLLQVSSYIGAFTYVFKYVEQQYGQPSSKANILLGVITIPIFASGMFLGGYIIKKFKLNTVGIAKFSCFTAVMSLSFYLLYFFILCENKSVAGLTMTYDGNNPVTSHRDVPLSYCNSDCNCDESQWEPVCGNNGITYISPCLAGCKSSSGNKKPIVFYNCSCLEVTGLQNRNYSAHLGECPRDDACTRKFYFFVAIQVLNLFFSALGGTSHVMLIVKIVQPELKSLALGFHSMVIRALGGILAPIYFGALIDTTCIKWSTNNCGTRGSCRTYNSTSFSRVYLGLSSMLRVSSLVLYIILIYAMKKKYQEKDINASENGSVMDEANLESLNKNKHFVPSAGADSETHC

[11] = AUC in C57BL/6 mouse at 100 mg/kg; type: ADME, organism-based; design: dose 100 mg/kg; settings: in vivo
[12] = Solubility of compound in stimulated intestinal fluid; type: physicochemical; settings: simulated intestinal fluid

Chain of Voltage-dependent L-type calcium channel subunit alpha-1C (Q13936 whole entry): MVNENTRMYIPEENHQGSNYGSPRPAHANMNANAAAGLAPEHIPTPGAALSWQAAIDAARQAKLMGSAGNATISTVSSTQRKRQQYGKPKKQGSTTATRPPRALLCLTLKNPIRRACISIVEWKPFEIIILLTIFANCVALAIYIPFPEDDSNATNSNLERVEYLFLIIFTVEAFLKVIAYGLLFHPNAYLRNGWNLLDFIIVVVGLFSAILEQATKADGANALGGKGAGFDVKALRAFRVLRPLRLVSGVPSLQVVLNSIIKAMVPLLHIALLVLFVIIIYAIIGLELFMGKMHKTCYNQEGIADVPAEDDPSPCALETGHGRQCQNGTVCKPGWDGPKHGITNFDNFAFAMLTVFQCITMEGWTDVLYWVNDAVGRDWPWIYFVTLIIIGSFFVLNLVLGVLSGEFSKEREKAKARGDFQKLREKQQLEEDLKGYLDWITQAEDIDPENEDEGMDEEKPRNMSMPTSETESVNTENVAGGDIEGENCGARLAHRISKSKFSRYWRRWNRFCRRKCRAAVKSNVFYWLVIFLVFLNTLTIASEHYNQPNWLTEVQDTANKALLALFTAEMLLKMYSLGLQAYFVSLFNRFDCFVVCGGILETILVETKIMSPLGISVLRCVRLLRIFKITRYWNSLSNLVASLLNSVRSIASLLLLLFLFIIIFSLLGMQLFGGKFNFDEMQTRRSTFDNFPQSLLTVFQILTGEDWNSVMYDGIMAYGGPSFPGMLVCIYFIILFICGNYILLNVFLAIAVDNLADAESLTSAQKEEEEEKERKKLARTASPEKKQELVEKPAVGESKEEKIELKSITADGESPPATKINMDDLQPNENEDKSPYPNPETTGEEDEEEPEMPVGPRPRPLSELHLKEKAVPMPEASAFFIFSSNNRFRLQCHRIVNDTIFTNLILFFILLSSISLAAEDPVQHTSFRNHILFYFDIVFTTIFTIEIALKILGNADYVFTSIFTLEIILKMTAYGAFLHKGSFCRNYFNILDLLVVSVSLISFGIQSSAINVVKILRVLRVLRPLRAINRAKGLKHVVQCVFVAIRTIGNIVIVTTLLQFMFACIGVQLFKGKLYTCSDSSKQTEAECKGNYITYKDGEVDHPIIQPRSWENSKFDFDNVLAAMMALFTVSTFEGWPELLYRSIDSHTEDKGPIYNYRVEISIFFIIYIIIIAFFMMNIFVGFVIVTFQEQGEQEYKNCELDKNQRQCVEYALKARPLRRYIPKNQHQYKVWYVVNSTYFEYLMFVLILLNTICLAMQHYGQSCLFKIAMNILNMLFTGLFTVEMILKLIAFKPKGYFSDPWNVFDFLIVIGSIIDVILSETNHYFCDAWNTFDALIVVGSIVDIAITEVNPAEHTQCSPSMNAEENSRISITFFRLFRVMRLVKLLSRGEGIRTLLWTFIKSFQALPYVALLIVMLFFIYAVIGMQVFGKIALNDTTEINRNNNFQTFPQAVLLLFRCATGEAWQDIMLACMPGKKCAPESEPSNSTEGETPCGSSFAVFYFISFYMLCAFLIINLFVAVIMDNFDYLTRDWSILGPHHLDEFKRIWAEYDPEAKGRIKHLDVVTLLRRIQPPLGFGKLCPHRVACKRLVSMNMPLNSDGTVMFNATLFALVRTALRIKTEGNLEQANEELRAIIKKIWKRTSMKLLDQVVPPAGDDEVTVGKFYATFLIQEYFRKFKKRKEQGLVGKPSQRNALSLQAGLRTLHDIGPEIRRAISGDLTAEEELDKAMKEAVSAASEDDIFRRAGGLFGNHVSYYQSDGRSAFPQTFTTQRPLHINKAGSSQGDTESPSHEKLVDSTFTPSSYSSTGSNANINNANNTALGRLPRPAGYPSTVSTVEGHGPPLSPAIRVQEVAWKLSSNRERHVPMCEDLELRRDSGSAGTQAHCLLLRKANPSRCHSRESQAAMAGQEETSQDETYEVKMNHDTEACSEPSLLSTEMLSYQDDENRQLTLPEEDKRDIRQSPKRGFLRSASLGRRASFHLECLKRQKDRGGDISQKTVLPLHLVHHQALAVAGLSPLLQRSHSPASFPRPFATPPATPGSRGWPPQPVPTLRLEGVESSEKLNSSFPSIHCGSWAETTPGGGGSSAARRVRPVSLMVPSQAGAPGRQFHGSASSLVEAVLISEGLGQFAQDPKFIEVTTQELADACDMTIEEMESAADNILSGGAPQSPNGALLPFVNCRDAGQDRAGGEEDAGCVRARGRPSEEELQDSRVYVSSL
Chain of Voltage-gated inwardly rectifying potassium channel KCNH2 (Q12809 whole entry): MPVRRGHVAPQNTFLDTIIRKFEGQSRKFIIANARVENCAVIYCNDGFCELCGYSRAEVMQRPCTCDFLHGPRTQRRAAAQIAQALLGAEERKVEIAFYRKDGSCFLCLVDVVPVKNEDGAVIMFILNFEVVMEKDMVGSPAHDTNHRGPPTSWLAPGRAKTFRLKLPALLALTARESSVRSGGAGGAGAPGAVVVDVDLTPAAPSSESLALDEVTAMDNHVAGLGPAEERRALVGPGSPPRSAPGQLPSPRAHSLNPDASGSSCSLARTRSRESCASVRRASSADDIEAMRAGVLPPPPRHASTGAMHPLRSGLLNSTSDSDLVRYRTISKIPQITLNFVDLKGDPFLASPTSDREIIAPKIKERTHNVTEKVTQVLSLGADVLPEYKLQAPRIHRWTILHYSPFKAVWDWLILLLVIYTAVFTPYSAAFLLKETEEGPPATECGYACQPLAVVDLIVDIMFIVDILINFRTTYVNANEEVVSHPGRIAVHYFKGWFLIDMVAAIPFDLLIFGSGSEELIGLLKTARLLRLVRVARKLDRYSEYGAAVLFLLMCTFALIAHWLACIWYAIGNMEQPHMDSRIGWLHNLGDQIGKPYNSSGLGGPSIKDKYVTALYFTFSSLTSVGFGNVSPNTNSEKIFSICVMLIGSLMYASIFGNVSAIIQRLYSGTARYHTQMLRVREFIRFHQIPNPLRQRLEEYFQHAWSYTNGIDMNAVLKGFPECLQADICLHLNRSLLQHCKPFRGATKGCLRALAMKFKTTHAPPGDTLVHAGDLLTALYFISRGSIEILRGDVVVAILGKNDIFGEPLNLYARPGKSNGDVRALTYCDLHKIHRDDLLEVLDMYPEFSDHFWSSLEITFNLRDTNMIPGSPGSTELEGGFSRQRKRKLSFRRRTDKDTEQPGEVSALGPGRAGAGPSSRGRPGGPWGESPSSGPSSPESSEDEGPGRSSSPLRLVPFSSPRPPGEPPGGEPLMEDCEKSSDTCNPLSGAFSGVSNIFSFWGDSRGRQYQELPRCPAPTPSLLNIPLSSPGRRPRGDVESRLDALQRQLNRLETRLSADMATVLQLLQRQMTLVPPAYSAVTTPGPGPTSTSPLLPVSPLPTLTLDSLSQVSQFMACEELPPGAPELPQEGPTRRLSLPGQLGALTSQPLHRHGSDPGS

IC50 [1]: 5 µM
Papp [2]: 22 ×10⁻⁶ cm/s
half-life [3]: 2.7 h
IC50 [4]: 0.05 µM
efflux ratio (BCRP): 5
IC50 (Cytochrome P450 1A2): > 50 µM
CLint scaled [7]: < 2 mL/min/kg
CLint scaled [8]: < 2 mL/min/kg
fraction unbound [9]: 0.7
inhibition (INH) [10]: Not Active
AUC [11]: 133 µM·h
solubility [12]: 14 mg/mL (≈ 35.7 mM)
SMILES: CCn1c(-c2cnc(C)nc2)nc2c(N[C@H]3CCN(C(=O)C4CC4)C3)ncnc21
IC50 [5]: > 50 µM
IC50 [6]: > 50 µM
